In ChEMBL document CHEMBL2034980, “N⁴-Phenyl-substituted 2-acetylpyridine thiosemicarbazones: cytotoxicity against human tumor cells, structure-activity relationship studies and investigation on the mechanism of action” (Bioorg Med Chem, 2012):
Calls of active or inactive are those of the source. The rule behind the calls is not given here.

Experiments:
MCF7 [1] = test: Cytotoxicity against human MCF7 cells after 48 hrs by MTT assay; type: functional, cell-based; details: for IC50: MCF7, 48 h
Procedure, shortened: (§1)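 MTT assay. Cells were grown in DMEM with 10% FBS and penicillin/streptomycin at 37 °C under 5% CO2, seeded at 1–2×10^3 cells/well and treated 12 h later with 1×10^-12 to 1×10^-5 M ([…] from DMSO stock, final DMSO <0.5%) for 48 h. MTT was added at 0.5 mg mL⁻¹, formazan dissolved in DMSO and read at 570 nm. IC50 is the concentration giving 50% cytotoxicity. Quadruplicates, ≥3 independent experiments.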

T98G [2] = test: Cytotoxicity against human T98G cells expressing mutant p53 after 48 hrs by MTT assay; type: functional, cell-based; procedure, shortened: as §1
[3] = (§2) Cytotoxicity against human U87 cells expressing wild-type p53 after 48 hrs by MTT assay; type: functional, cell-based, U-87MG ATCC; details: U-87 MG; procedure, shortened: as §1
MCF7 [4] = test: Induction of apoptosis in human MCF7 cells assessed as chromatin condensation at 1 uM after 48 hrs by DAPI staining; type: functional, cell-based
Procedure, shortened: (§3)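 Cells were treated at 1 μM for 48 h, washed in PBS and fixed in 70% methanol for 30 min at room temperature. They were stained with 0.4 μg mL⁻¹ DAPI for 1 h in the dark, and nuclear condensation and fragmentation were scored by fluorescence microscopy (385–410 nm).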

MCF7 [5] = test: Induction of apoptosis in human MCF7 cells assessed as chromatin condensation at 1 uM after 48 hrs by acridine orange/ethidium bromide staining-based microscopy; type: functional, cell-based
Procedure, shortened: (§4)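 After 48 h at 1 μM, cells were incubated for 15 min in serum-free medium containing 1 μg mL⁻¹ acridine orange and 1 μg mL⁻¹ ethidium bromide. The medium was removed and cells imaged by inverted fluorescence microscopy (530–650 nm). Green/orange nuclear patterns and acidic cytoplasmic vacuoles were scored.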

U-87MG ATCC [6] = test: Induction of apoptosis in human U87 cells assessed as appearance of autophagolysosomes at 1 uM after 48 hrs by acridine orange/ethidium bromide staining-based microscopy; type: functional, cell-based; procedure, shortened: as §4
MCF7 [7] = test: Induction of apoptosis in human MCF7 cells assessed as membrane blebbing at 1 uM after 48 hrs by DAPI staining; type: functional, cell-based
MCF7 [8] = test: Induction of apoptosis in human MCF7 cells assessed as appearance of autophagolysosomes at 1 uM after 48 hrs by acridine orange/ethidium bromide staining-based microscopy; type: functional, cell-based; procedure, shortened: as §4
U-87MG ATCC [9] = test: Induction of apoptosis in human U87 cells assessed as chromatin condensation at 1 uM after 48 hrs by DAPI staining; type: functional, cell-based; procedure, shortened: as §3
T98G [10] = test: Induction of apoptosis in human T98G cells assessed as chromatin condensation at 1 uM after 48 hrs by DAPI staining; type: functional, cell-based; procedure, shortened: as §3
MCF7 [11] = test: Induction of apoptosis in human MCF7 cells assessed as DNA fragmentation at 1 uM after 48 hrs by DAPI staining; type: functional, cell-based; procedure, shortened: as §3
T98G [12] = test: Induction of apoptosis in human T98G cells assessed as chromatin condensation at 1 uM after 48 hrs by acridine orange/ethidium bromide staining-based microscopy; type: functional, cell-based; procedure, shortened: as §4
T98G [13] = test: Induction of apoptosis in human T98G cells assessed as DNA fragmentation at 1 uM after 48 hrs by DAPI staining; type: functional, cell-based; procedure, shortened: as §3
U-87MG ATCC [14] = test: Induction of apoptosis in human U87 cells assessed as membrane blebbing at 1 uM after 48 hrs by DAPI staining; type: functional, cell-based
T98G [15] = test: Induction of apoptosis in human T98G cells assessed as appearance of autophagolysosomes at 1 uM after 48 hrs by acridine orange/ethidium bromide staining-based microscopy; type: functional, cell-based; procedure, shortened: as §4
MCF7 [16] = test: Induction of apoptosis in human MCF7 cells assessed as irregularities in cellular shape at 1 uM after 48 hrs by DAPI staining; type: functional, cell-based
[17] = Haemolytic activity in human RBC after 1 hr by photometry; type: ADME, cell-based; details: Erythrocyte
Procedure, shortened: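 Human EDTA blood was spun at 700xg for 10 min and the erythrocytes washed three times in cold PBS pH 7.4, then resuspended in it. Cells were incubated with varying compound concentrations for 1 h at 37 °C with shaking. After centrifugation, released haemoglobin was read at 540 nm to give the IC50. Mean ± SD, n = 4.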

U-87MG ATCC [18] = test: Induction of apoptosis in human U87 cells assessed as cell shrinkage at 1 uM after 48 hrs by DAPI staining; type: functional, cell-based
U-87MG ATCC [19] = test: Induction of apoptosis in human U87 cells assessed as chromatin condensation at 1 uM after 48 hrs by acridine orange/ethidium bromide staining-based microscopy; type: functional, cell-based; procedure, shortened: as §4
T98G [20] = test: Induction of apoptosis in human T98G cells assessed as irregularities in cellular shape at 1 uM after 48 hrs by DAPI staining; type: functional, cell-based
T98G [21] = test: Induction of apoptosis in human T98G cells assessed as membrane blebbing at 1 uM after 48 hrs […]; type: functional, cell-based
U-87MG ATCC [22] = test: Induction of apoptosis in human U87 cells assessed as irregularities in cellular shape at 1 uM after 48 hrs by DAPI staining; type: functional, cell-based
U-87MG ATCC [23] = test: as §2; type: functional, cell-based; procedure, shortened: as §1
T98G [24] = test: Induction of apoptosis in human T98G cells assessed as cell shrinkage at 1 uM after 48 hrs by DAPI staining; type: functional, cell-based
U-87MG ATCC [25] = test: Induction of apoptosis in human U87 cells assessed as DNA fragmentation at 1 uM after 48 hrs by DAPI staining; type: functional, cell-based; procedure, shortened: as §3
MCF7 [26] = test: Induction of apoptosis in human MCF7 cells assessed as cell shrinkage at 1 uM after 48 hrs by DAPI staining; type: functional, cell-based

## C/C(=N/NC(=S)Nc1ccc(F)cc1)c1ccccn1
MCF7 [1]; read-out: pIC50 (converted)
  IC50: 1.2 nM
T98G [2]; read-out: pIC50 (converted)
  IC50: 17 nM
[3]; read-out: pIC50 (converted)
  IC50: 10 nM

## C/C(=N\NC(=S)Nc1ccc(F)cc1)c1ccccn1
MCF7 [1]; read-out: pIC50 (converted)
  IC50: 1.2 nM
T98G [2]; read-out: pIC50 (converted)
  IC50: 17 nM
[3]; read-out: pIC50 (converted)
  IC50: 10 nM

## CC(=NNC(=S)Nc1ccccc1I)c1ccccn1 (mixture of isomers)
MCF7 [4]
  Activity: Active
MCF7 [5]
  Activity: Active
U-87MG ATCC [6]
  Activity: Active
MCF7 [7]
  Activity: Active
MCF7 [8]
  Activity: Active
U-87MG ATCC [9]
  Activity: Active
T98G [10]
  Activity: Active
MCF7 [11]
  Activity: Active
MCF7 [1]
  Activity: Dose-dependent effect
MCF7 [1]; read-out: IC50
  IC50: 4.1 nM
T98G [12]
  Activity: Active
T98G [13]
  Activity: Active
U-87MG ATCC [14]
  Activity: Active
T98G [2]
  Activity: Dose-dependent effect
T98G [2]; read-out: IC50
  IC50: 8.1 nM
T98G [15]
  Activity: Active
MCF7 [16]
  Activity: Active
[17]
  IC50: > 10 µM
U-87MG ATCC [18]
  Activity: Active
U-87MG ATCC [19]
  Activity: Active
T98G [20]
  Activity: Active
T98G [21]
  Activity: Active
U-87MG ATCC [22]
  Activity: Active
[3]; read-out: IC50
  IC50: 6.1 nM
U-87MG ATCC [23]
  Activity: Dose-dependent effect
T98G [24]
  Activity: Active
U-87MG ATCC [25]
  Activity: Active
MCF7 [26]
  Activity: Active

## C/C(=N/NC(=S)Nc1ccccc1[N+](=O)[O-])c1ccccn1
MCF7 [1]; read-out: pIC50 (converted)
  IC50: 5.7 nM
T98G [2]; read-out: pIC50 (converted)
  IC50: 6.61 nM
[3]; read-out: pIC50 (converted)
  IC50: 4.3 nM

## C/C(=N/NC(=S)Nc1ccc([N+](=O)[O-])cc1)c1ccccn1
MCF7 [1]; read-out: pIC50 (converted)
  IC50: 52 nM
T98G [2]; read-out: pIC50 (converted)
  IC50: 140 nM
[3]; read-out: pIC50 (converted)
  IC50: 160 nM

## C/C(=N\NC(=S)Nc1ccccc1F)c1ccccn1
MCF7 [1]; read-out: pIC50 (converted)
  IC50: 0.39 nM
T98G [2]; read-out: pIC50 (converted)
  IC50: 3.1 nM
[3]; read-out: pIC50 (converted)
  IC50: 5 nM

## C/C(=N\NC(=S)Nc1ccc(I)cc1)c1ccccn1
MCF7 [1]; read-out: pIC50 (converted)
  IC50: 6.61 nM
T98G [2]; read-out: pIC50 (converted)
  IC50: 64 nM
[3]; read-out: pIC50 (converted)
  IC50: 59 nM

## CC(=NNC(=S)Nc1cccc(Cl)c1)c1ccccn1 (mixture of isomers)
MCF7 [4]
  Activity: Active
MCF7 [5]
  Activity: Active
U-87MG ATCC [6]
  Activity: Active
MCF7 [7]
  Activity: Active
MCF7 [8]
  Activity: Active
U-87MG ATCC [9]
  Activity: Active
T98G [10]
  Activity: Active
MCF7 [11]
  Activity: Active
MCF7 [1]
  Activity: Dose-dependent effect
MCF7 [1]; read-out: IC50
  IC50: 24 nM
T98G [12]
  Activity: Active
T98G [13]
  Activity: Active
U-87MG ATCC [14]
  Activity: Active
T98G [2]
  Activity: Dose-dependent effect
T98G [2]; read-out: IC50
  IC50: 1 nM
T98G [15]
  Activity: Active
MCF7 [16]
  Activity: Active
[17]
  IC50: > 10 µM
U-87MG ATCC [18]
  Activity: Active
U-87MG ATCC [19]
  Activity: Active
T98G [20]
  Activity: Active
T98G [21]
  Activity: Active
U-87MG ATCC [22]
  Activity: Active
[3]; read-out: IC50
  IC50: 31 nM
U-87MG ATCC [23]
  Activity: Dose-dependent effect
T98G [24]
  Activity: Active
U-87MG ATCC [25]
  Activity: Active
MCF7 [26]
  Activity: Active

## C/C(=N/NC(=S)Nc1cccc(Cl)c1)c1ccccn1
MCF7 [1]; read-out: pIC50 (converted)
  IC50: 24 nM
T98G [2]; read-out: pIC50 (converted)
  IC50: 1 nM
[3]; read-out: pIC50 (converted)
  IC50: 31 nM

## C/C(=N\NC(=S)Nc1ccccc1)c1ccccn1
MCF7 [1]; read-out: pIC50 (converted)
  IC50: 0.18 nM
T98G [2]; read-out: pIC50 (converted)
  IC50: 6.81 nM
[3]; read-out: pIC50 (converted)
  IC50: 1.4 nM

## C/C(=N/NC(=S)Nc1cccc(F)c1)c1ccccn1
MCF7 [1]; read-out: pIC50 (converted)
  IC50: 8.99 nM
T98G [2]; read-out: pIC50 (converted)
  IC50: 12 nM
[3]; read-out: pIC50 (converted)
  IC50: 18 nM

## C/C(=N\NC(=S)Nc1cccc(Cl)c1)c1ccccn1
MCF7 [1]; read-out: pIC50 (converted)
  IC50: 24 nM
T98G [2]; read-out: pIC50 (converted)
  IC50: 1 nM
[3]; read-out: pIC50 (converted)
  IC50: 31 nM

## CC(=NNC(=S)Nc1cccc(F)c1)c1ccccn1 (mixture of isomers)
MCF7 [4]
  Activity: Active
MCF7 [5]
  Activity: Active
U-87MG ATCC [6]
  Activity: Active
MCF7 [7]
  Activity: Active
MCF7 [8]
  Activity: Active
U-87MG ATCC [9]
  Activity: Active
T98G [10]
  Activity: Active
MCF7 [11]
  Activity: Active
MCF7 [1]
  Activity: Dose-dependent effect
MCF7 [1]; read-out: IC50
  IC50: 9 nM
T98G [12]
  Activity: Active
T98G [13]
  Activity: Active
U-87MG ATCC [14]
  Activity: Active
T98G [2]
  Activity: Dose-dependent effect
T98G [2]; read-out: IC50
  IC50: 12 nM
T98G [15]
  Activity: Active
MCF7 [16]
  Activity: Active
[17]
  IC50: > 10 µM
U-87MG ATCC [18]
  Activity: Active
U-87MG ATCC [19]
  Activity: Active
T98G [20]
  Activity: Active
T98G [21]
  Activity: Active
U-87MG ATCC [22]
  Activity: Active
[3]; read-out: IC50
  IC50: 18 nM
U-87MG ATCC [23]
  Activity: Dose-dependent effect
T98G [24]
  Activity: Active
U-87MG ATCC [25]
  Activity: Active
MCF7 [26]
  Activity: Active

## C/C(=N\NC(=S)Nc1ccccc1I)c1ccccn1
MCF7 [1]; read-out: pIC50 (converted)
  IC50: 4.1 nM
T98G [2]; read-out: pIC50 (converted)
  IC50: 8.09 nM
[3]; read-out: pIC50 (converted)
  IC50: 6.1 nM

## C/C(=N\NC(=S)Nc1cccc(I)c1)c1ccccn1
MCF7 [1]; read-out: pIC50 (converted)
  IC50: 45 nM
T98G [2]; read-out: pIC50 (converted)
  IC50: 61 nM
[3]; read-out: pIC50 (converted)
  IC50: 83.9 nM
